TCR-CD3 inh: inhibitors of human TCR-CD3 interaction; TAMRA-labeled TCR probe fluorescence, biochemical; inhibition, % at 9.4 µM; 360,000 tested, 0.37% active; AID 651800; in the data active = inhibition above about 19%;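 also: recombinant mutant TCR 2C K166C tagged with TAMRA read by polarization; 0% = receptor in buffer alone and 100% = receptor with positive control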
SIAE inh: human SIAE inhibition, primary screen; 370,000 tested, 0.69% active; Q9HAT2; SIAE FP-Rh probe binding, fluorescence polarization; AID 1053197; inhibition, % at 9.66 µM;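 active = inhibition above a cutoff: mean of compounds within the control limits plus 3 SD of those, cut at about 17% in these data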;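 also: 0% = plate median of compound wells and 100% = probe without SIAE protein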
PAD4 inh: inhibitors of human PAD4 | AID 485272 | recombinant PAD4, RCA probe fluorescence polarization | Q9UM07 | inhibition, % at 6.36 µM | 330,000 tested, 0.41% active;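 active = percent inhibition above a cutoff equal to the mean of all tested compounds plus 3 SD, cut at about 15% in these data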;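 also: 0% = PAD4 with RCA probe and DMSO and 100% = probe without PAD4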
TDP2 absorb: blocks human TDP2 phosphodiesterase activity; recombinant TDP2, T5PNP hydrolysis, p-nitrophenol absorbance 415 nm; O95551; inhibition, % at 12.8 µM; 370,000 tested, 0.34% active;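 active = inhibition above the mean of all tested compounds plus 3 SD, set per campaign, cut at about 25% in these data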;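 also: 0% = DMSO with enzyme and 100% = buffer with substrate but no TDP2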
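Material: recombinant human TDP2; quantity: TDP2 enzyme at 120 nM final; medium: Tris-HCl pH 7.5 with MgCl2; compound: single concentration, 12.8 µM nominal, with 1% DMSO; incubation: 2 h enzyme incubation at 37 °C; signal: epi absorbance; measure: percent inhibition; benchmarks: high control without enzyme, low control DMSO plus TDP2; repeats: singlicate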
GSTO1 counter: GSTO1 inhibition, counter-screen for RBBP9 inhibitors. recombinant GSTO1, activity-based probe fluorescence polarization. inhibition, % at 5.96 µM. 300,000 tested, 1.1% active. AID 1974;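 active = inhibition above the campaign mean inhibition plus 3 SD, cut at about 35% in these data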;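 also: 0% = GSTO1-1 with DMSO and 100% = wells lacking GSTO1-1 enzyme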
Target sequence (P78417 whole entry, looked up): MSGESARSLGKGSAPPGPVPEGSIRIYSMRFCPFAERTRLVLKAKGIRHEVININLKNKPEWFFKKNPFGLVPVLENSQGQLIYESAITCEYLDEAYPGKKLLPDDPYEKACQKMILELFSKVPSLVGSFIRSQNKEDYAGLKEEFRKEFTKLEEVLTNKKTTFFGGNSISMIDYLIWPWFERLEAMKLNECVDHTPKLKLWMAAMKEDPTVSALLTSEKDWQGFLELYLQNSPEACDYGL
Apaf1 inhib: human Apaf-1 inhibition; reconstituted apoptosome caspase-3 activity, DEVD-Rh110 fluorescence; inhibition, % at 20 µM; 330,000 tested, 0.71% active; active = inhibition of at least 40% at 20 µM;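 also: plate controls were DMSO wells for no effect and DEVD-CHO caspase inhibitor wells for full effect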
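Material: cell-free apoptosome with Apaf-1, procaspase-3 and caspase-9; Buffer or medium: Hepes pH 7.5 with detergent and BSA; Reagent: cytochrome c trigger plus (Z-DEVD)2-Rh110 caspase-3 substrate; Times: compound with Apaf-1, dATP, procaspase-3 30 min, then 50 min reaction, room temperature; Technique: Rh110 fluorescence intensity.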
Apaf-1 inh conf2: confirmation of Apaf-1 inhibitors. shares compounds with Apaf1 inhib. reconstituted apoptosome, caspase-3 DEVD-Rh110 fluorescence. inhibition, % at 20 µM. 1,800 tested, 25% active. AID 504614;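 active = mean inhibition of at least 40% at 20 µM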;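 also: plate controls were DMSO wells for no effect and DEVD-CHO caspase inhibitor control wells for full effect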
Rh110 quench: interferes with Rh110 fluorescence, flagging false Apaf-1 inhibitors; shares compounds with Apaf1 inhib; Rh110 fluorescence interference, quenched caspase reaction; activation (fluorescence interference), % at 20 µM; 1,800 tested, under 10 active; AID 504615;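 active = signal rise of 40% or more at 20 µM, treated as a fluorescence artifact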
Fluor interf inh: Apaf-1 inhibitor counter-screen fluorescence artifact. fluorescence interference counterscreen, Apaf-1 assay format. AID 588538. shares compounds with Apaf1 inhib. IC50, µM. 460 tested, under 10 active; call rule not given here
Numbers without * were called inactive; nt = no result given; ! = not confirmed by another sample. In the library only some 2.4% were active in any assay of this set; here they are far more common.

SMILES | TCR-CD3 inh | SIAE inh | PAD4 inh | TDP2 absorb | GSTO1 counter | Apaf1 inhib | Apaf-1 inh conf2 | Rh110 quench | others
Cn1cccc1/C=N\NC(=O)c1cncc(Br)c1 | -11.7 | 0.4 | -4.2 | -10.7 | 0.2 | -6.8 | nt | nt
O=C(Nc1ccc2nc(-c3ccco3)c(-c3ccco3)nc2c1)NC1CC1 | nt | nt | nt | nt | nt | 46.9* | 33.1 | 4.9
CCCCCCCCN1C(=O)[C@@H](CC(=O)NCc2cccs2)C[C@@]2(C(=O)OC)C1=C[C@H](C(C)(C)C)O[C@@H]2C | -2.6 | 5.3 | nt | 1.1 | nt | nt | nt | nt
Cn1c(NC(=O)c2ccc(Cl)s2)cc(=O)n(C)c1=O | 0.9 | 12.3 | 1.7 | -13.4 | -0.1 | 66.2* | 10.5 | -2.9
N#Cc1c(N)n(CCNC(=O)c2cccs2)c2nc3ccccc3nc12 | 3.7 | 0.5 | -3.0 | -9.7 | 8.8 | 89.8* | 17.1 | 5.3
O=C(N/N=C/c1ccc([N+](=O)[O-])o1)C1CCCC1 | 5.0 | 7.1 | -1.2 | -0.6 | 19.4 | 1.6 | nt | nt
FC(F)(F)c1cc(CO[C@@H]2CCCN[C@@H]2c2ccccc2)cc(C(F)(F)F)c1 | 13.2 | -6.3 | 6.6 | -22.8 | 3.2 | 47.3* | 9.9 | 7.6
CC(C)[C@H](NC(=O)N1CCC(Cc2ccccc2)CC1)C(=O)O | 0.9 | 2.2 | 0.9 | 1.0 | 5.8 | 41.6* | 13.1 | 3.1
O=C(O)/C=C\C(=O)Nc1ccccc1C(=O)NC1CCCCC1 | -1.9 | 0.9 | -3.9 | 0.0 | 4.4 | -2.2 | nt | nt
COc1ccc(Br)cc1C1CC(=O)N2CN(C)CSC2=C1C#N (stereo not given) | 0.5 | -5.1 | -2.7 | -0.9 | -0.4 | 41.9* | 29.3 | 18.4
CN(C)c1ccnc(-n2cccc2/C=N/OCc2ccccc2)c1C#N | -5.9 | 0.1 | 2.0 | 4.7 | 6.1 | 5.5 | nt | nt
FC(F)(F)c1ccc(CN2C[C@@H]3C(c4ccc(Cl)nc4)C4(c5cccnc5)CC3(C4)[C@H]2c2ccccc2)cc1 (stereo not given in full) | 5.5 | -3.2 | -2.6 | -2.6 | -3.0 | 42.0* | 20.0 | 16.9
Cn1c(=O)c(NC2CCCCC2)c2c3c(cccc31)C(=O)c1ccccc1-2 | 0.0 | -1.8 | nt | -5.1 | nt | 3.8 | nt | nt
N#C/C(=C/c1cn(-c2ccccc2)nc1-c1cccc(OCc2ccc(F)cc2)c1)C(=O)NCCCn1ccnc1 | -1.9 | -19.4 | 1.7 | 2.4 | -14.7 | 43.9* | 26.4 | 9.2
Cc1c(CCC(C)C)c(=O)n2c([nH]c3ccccc32)c1C#N | nt | nt | 2.1 | nt | -12.8 | 59.6* | 64.8* | -2.5 | Fluor interf inh=>100
c1cc2c3c(cccc3c1)C(N1CCCCCC1)=N2 | -7.1 | 2.2 | -2.8 | -5.9 | -6.8 | 10.8 | nt | nt
CC(C)(C)C(=O)C1=C(O)C(=O)N(Cc2ccccc2)C1c1ccccc1Cl (stereo not given) | -6.4 | -2.1 | -2.8 | 3.5 | 1.2 | -0.3 | nt | nt
O=c1[nH]c(C2CCCN(S(=O)(=O)c3ccccc3F)C2)nc2c1nnn2Cc1ccccc1Cl (stereo not given) | -8.7 | -2.8 | 3.6 | -6.6 | 11.4 | 41.2* | 35.0 | 13.6
CCNc1cccc2c1C(=O)N(C)C2=O | -0.4 | -1.2 | -3.7 | -2.3 | 4.8 | -2.8 | nt | nt
Cc1onc(-c2ccccc2)c1C(=O)OCC(=O)N(CC(C)C)c1c(N)n(Cc2ccccc2)c(=O)[nH]c1=O | -10.8 | 1.7 | 0.6 | 1.8 | 4.3 | 4.7 | nt | nt
CCN(CC)CCNC(=O)c1ccc(NC(=O)Cc2ccc(OC)c(S(=O)(=O)N3CCOCC3)c2)cc1 | -4.3 | -2.6 | nt | -2.1 | nt | nt | nt | nt
O=C1c2cc(F)ccc2-n2c1nc1ccccc1c2=O | -0.2 | 0.4 | -8.3 | 0.3 | 35.3* | 62.6* | 51.8* | -0.6 | Fluor interf inh=>100

Assay outcomes as filed in PubChem BioAssay.
